Calls of active or inactive are those of the source. No cut-off for these calls is given here.
Experiments:
[1] = target: T1, Nitric oxide synthase, inducible (Homo sapiens, UniProt P35228); assay: Inhibition of recombinant N-terminal His-tagged human iNOS expressed in Escherichia coli at 1 uM using L-arginine as substrate preincubated for 15 mins followed by NADPH addition and measured after 20 mins by OPA/NAC reagent based HPLC-fluorimetric analysis relative to control
How it was run: (§1)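 Primary screen: percent inhibition of iNOS and nNOS measured at 1 μM compound; mean ± SD of triplicate experiments.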

Nitric oxide synthase 1 [2] = target: T2, Nitric oxide synthase 1 (Homo sapiens, UniProt P29475); assay: Inhibition of recombinant human nNOS expressed in Escherichia coli at 1 uM using L-arginine as substrate preincubated for 15 mins followed by NADPH addition and measured after 20 mins by OPA/NAC reagent based HPLC-fluorimetric analysis relative to control; how it was run: as §1
[3] = target: T3, Nitric oxide synthase 3 (Homo sapiens) (UniProt P29474); assay: Inhibition of human eNOS at 10 uM using L-arginine as substrate preincubated for 15 mins followed by NADPH addition and measured after 20 mins by OPA/NAC reagent based HPLC-fluorimetric analysis relative to control
T3 sequence (whole entry): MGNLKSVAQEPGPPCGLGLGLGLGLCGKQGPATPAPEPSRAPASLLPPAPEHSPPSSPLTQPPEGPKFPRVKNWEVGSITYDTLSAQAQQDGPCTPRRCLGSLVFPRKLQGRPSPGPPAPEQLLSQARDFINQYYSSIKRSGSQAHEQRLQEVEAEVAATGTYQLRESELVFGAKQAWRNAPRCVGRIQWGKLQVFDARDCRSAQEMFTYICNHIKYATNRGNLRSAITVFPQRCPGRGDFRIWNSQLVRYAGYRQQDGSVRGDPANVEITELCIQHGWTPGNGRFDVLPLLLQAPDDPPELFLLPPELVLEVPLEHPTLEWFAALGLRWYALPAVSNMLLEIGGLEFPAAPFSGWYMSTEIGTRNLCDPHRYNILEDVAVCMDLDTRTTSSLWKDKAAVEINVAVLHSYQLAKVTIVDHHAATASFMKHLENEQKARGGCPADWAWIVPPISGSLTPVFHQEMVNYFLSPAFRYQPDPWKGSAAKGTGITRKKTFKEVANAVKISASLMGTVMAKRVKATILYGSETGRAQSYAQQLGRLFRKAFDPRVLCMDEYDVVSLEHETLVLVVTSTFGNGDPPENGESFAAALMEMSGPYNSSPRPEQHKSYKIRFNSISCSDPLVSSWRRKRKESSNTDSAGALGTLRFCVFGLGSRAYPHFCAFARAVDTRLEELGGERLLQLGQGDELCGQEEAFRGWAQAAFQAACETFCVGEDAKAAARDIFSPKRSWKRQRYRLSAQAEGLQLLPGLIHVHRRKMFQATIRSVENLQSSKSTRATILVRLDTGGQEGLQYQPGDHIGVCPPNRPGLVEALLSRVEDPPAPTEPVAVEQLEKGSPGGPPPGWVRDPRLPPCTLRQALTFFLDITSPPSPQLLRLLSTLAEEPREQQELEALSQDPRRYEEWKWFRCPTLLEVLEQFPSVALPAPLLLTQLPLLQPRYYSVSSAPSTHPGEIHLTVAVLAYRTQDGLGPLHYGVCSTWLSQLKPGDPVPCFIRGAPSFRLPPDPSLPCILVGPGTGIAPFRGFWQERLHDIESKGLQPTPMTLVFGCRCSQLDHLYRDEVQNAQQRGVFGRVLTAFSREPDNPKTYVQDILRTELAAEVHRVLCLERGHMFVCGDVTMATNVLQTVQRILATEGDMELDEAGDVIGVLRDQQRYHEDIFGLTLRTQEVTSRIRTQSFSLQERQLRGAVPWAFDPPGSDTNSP
How it was run: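 eNOS percent inhibition screened at 10 μM compound; mean ± SD of triplicate experiments.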

C6 [4] = assay: Antiproliferative activity against rat C6 cells assessed as inhibition of cell proliferation at 500 uM after 24 hrs by MTT assay relative to control; assay type: functional; conditions: C6, 24 h
How it was run: (§2)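 C6 rat glioma cells exposed 24 h to increasing concentrations (0–1500 μM); metabolic activity by MTT, expressed as percent of untreated cultures (100%); means ± SD of three replicates.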

[5] = target: T1, Nitric oxide synthase, inducible; assay: Inhibition of recombinant N-terminal His-tagged human iNOS expressed in Escherichia coli using L-arginine as substrate preincubated for 15 mins followed by NADPH addition and measured after 20 mins by OPA/NAC reagent based HPLC-fluorimetric analysis
How it was run: (§3)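 IC50 against human iNOS, nNOS and eNOS from experiments in triplicate at seven different concentrations; mean ± SD reported.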

Nitric oxide synthase 1 [6] = target: T2, Nitric oxide synthase 1; assay: Inhibition of recombinant human nNOS expressed in Escherichia coli using L-arginine as substrate preincubated for 15 mins followed by NADPH addition and measured after 20 mins by OPA/NAC reagent based HPLC-fluorimetric analysis; how it was run: as §3
Nitric oxide synthase 3 = target: T4, Nitric oxide synthase 3 (Homo sapiens, UniProt P29474); assay: Inhibition of human eNOS using L-argininge as substrate preincubated for 15 mins followed by NADPH addition and measured after 20 mins by OPA/NAC reagent based HPLC analysis; how it was run: as §3
T4 sequence (P29474 whole entry): T3 sequence (whole entry)

[7] = target: Nitric oxide sythases; iNOS & nNOS (Homo sapiens) (UniProt P29475+P35228); assay: Selectivity index, ratio of IC50 for recombinant human nNOS expressed in Escherichia coli to IC50 for recombinant N-terminal His-tagged human iNOS expressed in Escherichia coli
How it was run: (§4)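 Ratio of IC50 values for human eNOS or nNOS to that for human iNOS, each IC50 from triplicate runs at seven concentrations.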

Homo sapiens = species: Homo sapiens; assay: Selectivity index, ratio of IC50 for recombinant human eNOS to IC50 for recombinant N-terminal His-tagged human iNOS expressed in Escherichia coli; how it was run: as §4
[8] = Cytotoxicity against rat CTX/TNA2 cells assessed as reduction in cell metabolic activity at 1500 uM after 24 hrs by MTT assay; assay type: ADME, cell-based
How it was run: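 Rat astrocytes (CTX) exposed 24 h to increasing concentrations up to 1500 μM; metabolic activity by MTT, expressed as percent of untreated (0 μM) cultures set at 100%; means ± SD of three replicates.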

C6 [9] = assay: Antiproliferative activity against rat C6 cells assessed as reduction in cell metabolic activity after 24 hrs by MTT assay; assay type: functional, cell-based; how it was run: as §2
C6 [10] = assay: Antiproliferative activity against rat C6 cells assessed as cell metabolic activity at 50 uM after 24 hrs by MTT assay relative to control; assay type: functional; how it was run: as §2
C6 [11] = assay: Antiproliferative activity against rat C6 cells assessed as cell metabolic activity at 750 uM after 24 hrs by MTT assay relative to control; assay type: functional; how it was run: as §2
C6 [12] = assay: Antiproliferative activity against rat C6 cells assessed as cell metabolic activity at 1000 uM after 24 hrs by MTT assay relative to control; assay type: functional; how it was run: as §2
C6 [13] = assay: Antiproliferative activity against rat C6 cells assessed as cell metabolic activity at 1500 uM after 24 hrs by MTT assay relative to control; assay type: functional; how it was run: as §2
C6 [14] = assay: Antiproliferative activity against rat C6 cells assessed as increase in LDH release after 24 hrs by CytoTox 96 Non-Radioactive assay; assay type: functional, cell-based
C6 [15] = assay: Antiproliferative activity against rat C6 cells assessed as LDH release at 250 uM after 24 hrs by CytoTox 96 Non-Radioactive assay (reference value: 13.49%); assay type: functional
C6 [16] = assay: Antiproliferative activity against rat C6 cells assessed as LDH release at 500 to 1000 uM after 24 hrs by CytoTox 96 Non-Radioactive assay (reference value: 13.49%); assay type: functional
C6 [17] = assay: Antiproliferative activity against rat C6 cells assessed as inhibition of cell proliferation at 500 uM after 24 hrs by MTT assay; assay type: functional, cell-based; how it was run: as §2

T1 sequence (P35228 whole entry): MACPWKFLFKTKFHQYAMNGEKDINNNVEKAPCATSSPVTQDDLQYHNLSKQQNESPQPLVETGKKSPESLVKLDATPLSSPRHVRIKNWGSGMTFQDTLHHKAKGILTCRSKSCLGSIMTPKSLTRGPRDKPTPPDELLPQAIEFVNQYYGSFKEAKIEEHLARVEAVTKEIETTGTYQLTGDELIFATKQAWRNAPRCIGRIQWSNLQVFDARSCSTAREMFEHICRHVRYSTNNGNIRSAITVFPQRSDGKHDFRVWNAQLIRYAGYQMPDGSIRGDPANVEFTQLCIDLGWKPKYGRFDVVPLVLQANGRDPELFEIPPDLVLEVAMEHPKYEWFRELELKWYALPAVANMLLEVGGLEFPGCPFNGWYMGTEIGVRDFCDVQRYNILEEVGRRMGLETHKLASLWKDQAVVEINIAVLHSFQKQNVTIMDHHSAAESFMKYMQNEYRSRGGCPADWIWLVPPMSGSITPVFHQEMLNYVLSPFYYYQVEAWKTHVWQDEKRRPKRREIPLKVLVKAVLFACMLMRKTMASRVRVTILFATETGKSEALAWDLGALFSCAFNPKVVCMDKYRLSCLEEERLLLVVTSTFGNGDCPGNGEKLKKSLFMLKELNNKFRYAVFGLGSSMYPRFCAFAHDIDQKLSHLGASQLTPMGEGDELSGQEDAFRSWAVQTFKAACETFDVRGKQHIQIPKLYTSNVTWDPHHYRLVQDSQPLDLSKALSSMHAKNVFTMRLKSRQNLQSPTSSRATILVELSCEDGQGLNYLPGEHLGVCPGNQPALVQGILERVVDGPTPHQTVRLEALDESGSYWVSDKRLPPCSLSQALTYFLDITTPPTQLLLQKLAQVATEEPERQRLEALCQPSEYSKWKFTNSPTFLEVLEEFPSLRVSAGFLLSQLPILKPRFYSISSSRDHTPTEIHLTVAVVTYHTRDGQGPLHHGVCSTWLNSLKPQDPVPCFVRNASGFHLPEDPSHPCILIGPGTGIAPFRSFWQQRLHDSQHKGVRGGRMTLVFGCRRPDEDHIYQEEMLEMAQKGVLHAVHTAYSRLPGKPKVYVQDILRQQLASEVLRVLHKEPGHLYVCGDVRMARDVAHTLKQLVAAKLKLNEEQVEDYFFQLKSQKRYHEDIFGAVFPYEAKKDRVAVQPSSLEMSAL
T2 sequence (P29475 whole entry): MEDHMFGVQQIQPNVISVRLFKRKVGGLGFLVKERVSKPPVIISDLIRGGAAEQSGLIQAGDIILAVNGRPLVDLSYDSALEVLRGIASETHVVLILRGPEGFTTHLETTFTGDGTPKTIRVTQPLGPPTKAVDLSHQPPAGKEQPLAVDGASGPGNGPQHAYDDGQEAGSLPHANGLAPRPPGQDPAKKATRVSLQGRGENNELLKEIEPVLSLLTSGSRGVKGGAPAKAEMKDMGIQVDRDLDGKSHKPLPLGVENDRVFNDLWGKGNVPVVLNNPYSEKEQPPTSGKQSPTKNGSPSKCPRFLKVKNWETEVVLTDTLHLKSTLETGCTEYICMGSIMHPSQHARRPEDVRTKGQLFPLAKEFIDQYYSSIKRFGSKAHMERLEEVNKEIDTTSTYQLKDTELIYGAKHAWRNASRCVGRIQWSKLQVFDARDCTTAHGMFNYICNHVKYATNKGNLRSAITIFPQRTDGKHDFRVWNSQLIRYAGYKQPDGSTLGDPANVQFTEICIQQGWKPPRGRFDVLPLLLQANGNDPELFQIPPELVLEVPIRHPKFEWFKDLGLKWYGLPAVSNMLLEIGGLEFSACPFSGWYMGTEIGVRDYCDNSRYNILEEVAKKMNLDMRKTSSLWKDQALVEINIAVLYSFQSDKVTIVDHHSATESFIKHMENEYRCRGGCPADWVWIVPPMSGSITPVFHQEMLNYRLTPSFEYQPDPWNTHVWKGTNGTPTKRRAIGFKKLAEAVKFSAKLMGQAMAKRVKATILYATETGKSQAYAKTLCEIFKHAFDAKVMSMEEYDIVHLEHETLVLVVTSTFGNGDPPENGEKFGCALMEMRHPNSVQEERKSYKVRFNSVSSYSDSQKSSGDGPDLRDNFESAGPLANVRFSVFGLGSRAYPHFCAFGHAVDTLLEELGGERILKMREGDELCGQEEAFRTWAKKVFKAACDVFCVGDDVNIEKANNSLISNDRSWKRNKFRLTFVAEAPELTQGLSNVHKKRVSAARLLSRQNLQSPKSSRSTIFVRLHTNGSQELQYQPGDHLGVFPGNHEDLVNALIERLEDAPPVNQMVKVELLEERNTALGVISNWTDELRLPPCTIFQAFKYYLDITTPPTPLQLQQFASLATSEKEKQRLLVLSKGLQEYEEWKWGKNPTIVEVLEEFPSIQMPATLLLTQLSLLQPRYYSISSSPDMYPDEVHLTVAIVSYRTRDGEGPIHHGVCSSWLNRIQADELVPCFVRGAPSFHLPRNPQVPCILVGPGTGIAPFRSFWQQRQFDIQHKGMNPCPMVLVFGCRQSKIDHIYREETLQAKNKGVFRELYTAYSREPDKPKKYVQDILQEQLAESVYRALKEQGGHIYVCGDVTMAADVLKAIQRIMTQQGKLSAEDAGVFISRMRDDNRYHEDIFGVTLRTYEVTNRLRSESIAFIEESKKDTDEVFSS
Sequence of Nitric oxide sythases; iNOS & nNOS (Homo sapiens) (P29475 whole entry, looked up): as the sequence (P29475 whole entry) above
Sequence of Nitric oxide sythases; iNOS & nNOS (Homo sapiens) (P35228 whole entry, looked up): as the sequence (P35228 whole entry) above

SMILES | inhibition [1] [%] | inhibition (Nitric oxide synthase 1 [2]) [%] | inhibition [3] [%] | other results
CC(=N)Nc1ccc(C(=O)Nc2nccs2)cc1 | 84 | 96 | 0 | –
Cn1nnc2c(C(N)=O)ncn2c1=O [TEMOZOLOMIDE] | – | – | – | inhibition at 500 µM (C6 [4]): 12%
Br.CC(=N)Nc1ccc(C(=O)Nc2ccc(F)cc2)cc1 | 100 | 0 | 0 | IC50 [5]: 0.011 µM; IC50 (Nitric oxide synthase 1 [6]): 6.2 µM; IC50 (Nitric oxide synthase 3): > 10 µM; Ratio IC50 [7]: 563; Ratio IC50 (Homo sapiens): > 900; Activity [8]: Toxic; Activity (C6 [9]): Dose-dependent effect; Activity (C6 [10]): 86.45%; Activity (C6 [11]): 64.86%; Activity (C6 [12]): 65.22%; Activity (C6 [13]): 64.42%; inhibition at 500 µM (C6 [4]): 31%; Activity (C6 [14]): Dose-dependent effect; Activity (C6 [15]): 22.48%; Activity (C6 [16]): 27%
CC(=N)Nc1nc(-c2ccc(Cl)cc2)cs1 | 100 | 13 | 4 | –
CC(=N)Nc1ccc(C(=O)O)cc1 | 86 | 14 | 62 | –
CC(=N)Nc1ccc(S(=O)(=O)Nc2nccs2)cc1 | 81 | 47 | 3 | –
CC(=N)NCc1cccc(CNC(=O)CCC(=O)O)c1 | – | – | – | IC50 [5]: 0.428 µM
CC(=N)NCc1ccc(C(=O)Nc2nccs2)cc1 | 100 | 0 | 0 | –
CC(=N)NCc1cccc(CN)c1 | – | – | – | Activity (C6 [17]): inactive
CC(=N)NCc1ccc(C(=O)O)cc1 | 70 | 0 | 4 | –
CC(=N)NCc1ccc(C(=O)Nc2ccc(F)cc2)cc1 | 87 | 97 | 0 | –
CC(N)C(=O)Cc1cn[nH]c1 (stereo not drawn) | – | – | – | IC50 [5]: 0.681 µM
CC(=N)Nc1nc(-c2ccccc2)cs1 | 100 | 2 | 14 | –
CC(=N)NCc1ccc(F)cc1 | 93 | 0 | 5 | –
CC(=N)Nc1ccc(F)cc1 | 85 | 10 | 0 | –
CC(=N)NCc1cccc(CNC(=O)C2CCCN2)c1 (stereo not drawn) | – | – | – | Activity (C6 [17]): inactive

From ChEMBL document CHEMBL4619797, “Antiglioma Activity of Aryl and Amido-Aryl Acetamidine Derivatives Targeting iNOS: Synthesis and Biological Evaluation” (ACS Med Chem Lett, 2020)
